SMILES strings stand for the structures. Calls of active or inactive are those of the source. The calls are words filed in the database; no cut-off is given here.

In assay [1] the test system is HaCaT. Put plainly: Activation of mitochondrial cytochrome C oxidase in human HaCaT lysate at 50 uM using equine cardiac cytochrome C substrate by spectrophotometry. Put shortly: (§1)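 Lysis in HEPES buffer (20 mM HEPES, 0.1% Triton, 1 mM EDTA). Lysates were Bradford-adjusted to 2 mg/mL. v0 was taken without substrate, then 50 μM reduced cytochrome c was added. Loss was read at 550 nm over 90 s. Slopes gave U/μg. Activity was expressed as % of the DMSO 0.1% control; n=3, mean ± SD, paired t test.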

Assay [2] deals with HaCaT. Kind of assay: Activation of mitochondrial cytochrome C oxidase in human HaCaT lysate at 0.87 to 7 uM using equine cardiac cytochrome C substrate by spectrophotometry. Put shortly: as §1
Assay [3] deals with HaCaT. Put plainly: Induction of mitochondrial biogenesis in human HaCaT cells assessed as ratio of mitochondrial COX2 to UCP2 gene quantity at 1.75 to 7 uM by qPCR. Format: functional, cell-based. In a few lines: (§2)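 HaCaT cells were treated as for the oxidase assay, but for 48 h. Lysis in Tris 10 mM/EDTA 1 mM/NaOAc 0.3 M/SDS 1%, then phenol DNA extraction. SYBR Green qPCR ran 45 cycles at 60 °C with calibration curves from serial DNA dilutions. Mitochondrial 16S or cox2 DNA was quantified relative to nuclear ucp-2 DNA and normalized to untreated cells; biogenesis was taken as a ratio >1. n=3, mean ± SD, paired t test.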
Background: Real-time PCR tracks product formation cycle by cycle.

The subject of assay [4] is HaCaT. Put plainly: Induction of mitochondrial biogenesis in human HaCaT cells assessed as mitochondrial 16S rRNA level by qPCR. Format: functional, cell-based. Put shortly:
as §2

Assay [5] deals with HaCaT. Kind of assay: Activation of mitochondrial cytochrome C oxidase in human HaCaT lysate using equine cardiac cytochrome C substrate by spectrophotometry relative to resveratrol.
In assay [6] the test system is HaCaT. Put plainly: Activation of mitochondrial cytochrome C oxidase in human HaCaT lysate at 0.81 uM using equine cardiac cytochrome C substrate by spectrophotometry. In a few lines:
as §1

For the compound `Oc1ccc(/C=C/c2cc(O)cc(O)c2)cc1`, the Activity in the assay on HaCaT [1] amounted to 138%.
With `O=C(/C=C/c1ccccc1)O[C@@H]1[C@@H](O)[C@H](O[C@@](CC(=O)OCc2ccc(O[C@@H]3O[C@H](CO)[C@@H](O)[C@H](O)[C@H]3O)cc2)(Cc2ccc(O)cc2)C(=O)OCc2ccc(O[C@@H]3O[C@H](CO)[C@@H](O)[C@H](O)[C@H]3O)cc2)O[C@H](CO)[C@H]1O`, the outcome with HaCaT [2] was inactive.
`O=C(C[C@](O)(Cc1ccc(O)cc1)C(=O)OCc1ccc(O[C@@H]2O[C@H](CO)[C@@H](O)[C@H](O)[C@H]2O)cc1)OCc1ccc(O[C@@H]2O[C@H](CO)[C@@H](O)[C@H](O)[C@H]2O)cc1`: the outcome in the assay on HaCaT [3] and in the assay with HaCaT [4] was inactive. The Activity in the assay on HaCaT [2] is 158%. Moreover, the fold change (FC) with HaCaT [5] stood at 60. The result in the assay with HaCaT [6] was Active.
With `O=C(O)C[C@](O)(Cc1ccc(O)cc1)C(=O)O`, the result in the assay with HaCaT [3] and in the assay on HaCaT [4] was inactive. Besides, the fold change (FC) in the assay on HaCaT [5] is 60. Further, the result in the assay on HaCaT [6] was Active.
Regarding `O=C(C[C@](O)(Cc1ccc(O)cc1)C(=O)O)OCc1ccc(O[C@@H]2O[C@H](CO)[C@@H](O)[C@H](O)[C@H]2O)cc1`, the result in the assay on HaCaT [3], with HaCaT [2] and in the assay with HaCaT [4] was inactive.

For the origin of these results see ChEMBL document CHEMBL1799945, “Glucosyloxybenzyl eucomate derivatives from Vanda teres stimulate HaCaT cytochrome c oxidase” (J Nat Prod, 2011).
